Data set [1] has as its system MDA-MB-468 shp53 cells (mtp53 R273H knockdown). The data set is described as follows: Cy5p53Tet uptake with and without shRNA depletion of mtp53. In kind it is cell-based, human. The settings on record: 500 nM; for Reduction of Cy5p53Tet signal (relative ROI intensity) on depletion of mtp53: knockdown vs control. The essentials: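 MDA-MB-468 shp53 knockdown induced with 8 μg/mL doxycycline for 7 days; p53 depletion checked by Western blot. Cells seeded at 2 × 10^5 per well 1 day before, then given 500 nM Cy5-peptide at 37 °C for 30 min, 2 h, 4 h or 24 h. Peptide removed, cells PBS-washed, Hoechst-stained (1 μg/mL, 5 min), confocal Z-stacks at 60×. Three independent experiments; mean + SEM, two-tailed t-test.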

The subject of data set [2] is HCC70 cells (mtp53 R248Q). The data set is described as follows: Peptide cytotoxicity assay. The class given is cell-based, human. The settings on record: 500 nM Cy5p53Tet, 24 h, three independent experiments. The essentials:
(§1)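 Cells (1.25 × 10^5, 12-well) seeded the day before at 37 °C, then given 500 nM Cy5-peptide for 24 h. MTT (5 mg/mL solution) added for 1 h at 37 °C. Product dissolved in 0.04 N HCl/isopropanol, 5 min in the dark at room temperature. Absorbance read at 550 nm minus 620 nm background. Three independent experiments; mean ± SEM, t-test.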

The test system of data set [3] is MDA-MB-468 cells (mtp53 R273H) compared to MCF7 cells (wtp53). In words: Cy5p53Tet cellular uptake by live cell imaging. The class given is cell-based, human. The settings on record: 500 nM, 2 h incubation, 37 °C; confocal microscopy, Nikon Element analysis, at least 200 cells per sample.
The test system of data set [4] is MCF-10A nonmalignant human mammary epithelial cells (wtp53). The data set is described as follows: Peptide cytotoxicity assay. The class given is cell-based. As to conditions: 500 nM Cy5p53Tet, 24 h, three independent experiments.
Data set [5] has as its system MDA-MB-468 cells (mtp53) compared to MCF7 cells (wtp53). The data set is described as follows: Cy5p53Tet cellular uptake by flow cytometry. As to conditions: 2 h, 37 °C. The class given is cell-based, human. The essentials:
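MCF7 and MDA-MB-468 cells in DMEM with 10% FBS, seeded at 5 × 10^5 per well and held at 37 °C overnight. Medium swapped for vehicle, 100 or 500 nM Cy5-peptide for 2 h at 37 °C. Cells washed, trypsinized, pelleted and resuspended in PBS. 2 × 10^4 events per sample; geometric MFI taken.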
A general note: In flow cytometry, cells or beads pass a laser one at a time.

The next data set has as its system MCF7 cells (wtp53). In words: Peptide cytotoxicity assay. The class given is cell-based, human. The settings on record: 500 nM Cy5p53Tet, 24 h, three independent experiments. Put shortly: as §1
Data set [6] deals with MDA-MB-468 (mtp53 R273H) and MCF7 (wtp53) xenografts. In words: NIRF imaging in mice bearing bilateral MCF7/MDA-MB-468 xenografts. The class given is in vivo, mouse.
Data set [7] concerns MDA-MB-468 cells (mtp53 R273H). In words: Peptide cytotoxicity assay. In kind it is cell-based, human. As to conditions: 500 nM Cy5p53Tet, 24 h, three independent experiments. Put shortly:
as §1

Where [8] appears, read: after intravenous administration, IVIS Spectrum.

As to “H-CysCy5-RKKRRQRRGEYFTLQIRGRER-FEMFRELNEALELK-OH [Cy5p53Tet]”, the results for the “Reduction of Cy5p53Tet signal (relative ROI intensity) on depletion of mtp53” value in data set [1] (30 min incubation), in data set [1] (2 h incubation) and in data set [1] (4 h incubation) were 61%, 63% and 67%, respectively. For the same substance, the “Difference of Cy5p53Tet signal between knockdown and control cells” value in data set [1] (24 h incubation) is given as “no statistically significant difference”. The “Reduction of mitochondrial activity (MTT)” value is 13.6% in data set [2], “No significant reduction of mitochondrial activity” in data set [4], 9.8% with MCF7 cells (wtp53) and 10.6% in data set [7]. For the same substance, in data set [3], the “Uptake of Cy5p53Tet in MDA-MB-468 cells compared to MCF7 cells” value is recorded as “twofold higher uptake”. Further, the “Geometric MFI, fold more uptake in MDA-MB-468 than in MCF7 cells” value in data set [5] (100 nM Cy5p53Tet) is 1.58 fold; in data set [5] (500 nM Cy5p53Tet), 1.65 fold. Moreover, the “In vivo NIRF signal in MCF7 tumors” value in data set [6] (setting [8]) was “no signal was present”. Further, the “In vivo NIRF signal in MDA-MB-468 tumors” value in data set [6] (setting [8]) was “clearly observed”. In addition, in data set [6] (liver, large intestines, small intestines, three mice), the “Signal in healthy tissues (whole-body and resected tissue images)” value is recorded as “significantly high levels of the signal in several healthy tissues”.

These data come from paper PMC8068092 (Molecular pharmaceutics, 2020).
